According to PubChem BioAssay:
Activity calls are given as the source filed them.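 Rule for the calls, unless noted: active = inhibition at or above 50% at 10 µM; inactive = inhibition below 50%.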

Experiments:
[1] = inhibitors of TNFa-induced NFkB p65 translocation, primary screen, imaging, HUVEC, MLSMR starter and 10KST1 sets (AID 438;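 active = inhibition above 20% together with a positive visual image hit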;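 note: compound added about 3h40 before a 20 min TNFalpha stimulation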;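 for inhibition: signal is the nuclear over cytoplasmic p65 intensity ratio per well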); conditions: HUVEC TNFa-induced p65 nuclear translocation; cell count: measured here: nuclei count (cytotoxicity indicator), at 2.08 µM; inhibition: at 2 µM, stronger effect = higher value, 0% TNFa-plus-vehicle, 100% no-TNFa wells
[2] = reduction of polyQ htt aggregates in cells – imaging, exon1htt(103Q)mCFP cells, high-content imaging, primary screen (AID 483;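 active = visual image review flags a hit and inhibition of aggregation exceeds 20%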;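 note: compound exposure lasted 3 days before fixation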;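 for nuclei count: percent of the per-plate median nuclei count of sample wells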); conditions: exon1htt(103Q)mCFP cell line, aggregate imaging, at 2 µM; inhibition of aggregation: stronger effect = higher value; nuclei count: measured here: cell count, toxicity
[3] = endothelial E-selectin expression blockers – imaging, HUVEC, immunofluorescence, MLSMR starter and 10KST1 sets, primary screen (AID 487;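 active = visually confirmed hit in the image check and inhibition above 20%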;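 for inhibition: signal is fraction of cell area covered by stained E-selectin grains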;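 for nuclei count: 100% = median nuclei count of all wells on the same plate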); conditions: HUVEC TNFalpha-induced E-selectin immunofluorescence imaging, at 2 µM; inhibition: stronger effect = higher value; nuclei count: measured here: cell number, toxicity
[4] = target: Voltage-gated potassium channel subunit beta-2 (Rattus norvegicus) (UniProt P62483); assay: inhibitors of rat Kvbeta2 reductase activity – biochemical, NADPH fluorescence, primary screen (AID 622;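 active = fluorescence slope higher than the sample average by over 3 SD, cut at about -0.22 in these data, passing the limit was not always enough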;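 note: slope of raw intensity against log time taken from 70 to 1610 s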); conditions: recombinant KvBeta, 4-cyanobenzaldehyde reduction, at 10 µM, stronger effect = higher value
[5] = target: Voltage-gated potassium channel subunit beta-2 (Rattus norvegicus) (UniProt P62483); assay: enhancers of rat Kvbeta2 NADPH turnover – biochemical, NADPH fluorescence, primary screen (AID 623;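 active = NADPH fluorescence slope more negative than the mean of all samples by about 3 SD, 99.7% confidence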;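 note: fluorescence intensity change per second fitted from 20 to 320 s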); conditions: Recombinant KvBeta, NADPH fluorescence decrease slope, 10 min; at 10 µM; stronger effect = lower value
[6] = target: Muscarinic acetylcholine receptor M4 (Homo sapiens) (UniProt P08173); assay: M4-linked GIRK flux change, two-sided – cell-based, HEK293 M4/GIRK, thallium flux, BTC-AM, M4 allosteric agonist project, primary screen (AID 625;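 active = fluorescence slope after compound addition differing from the mean of all tested samples at 99.7% confidence, mostly higher but some lower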;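 note: thallium influx through GIRK channels coupled to M4 in HEK293 cells with BTC-AM dye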); conditions: at 10 µM, actives lie on both sides
Summary of the method: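 System: HEK293 cells with M4 receptor and GIRK channels | Incubation: Cells overnight at 37 °C, BTC-AM loading 1 h, reads 2 min total | Technique: Kinetic BTC-AM fluorescence sampled at 1 Hz, 10 s pre-addition baseline | Measure: Post-addition slope, 15–24 s, of baseline-normalized fluorescence | Control set: Carbachol positive, DMSO negative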

[7] = blockers of RIG-like receptor reporter activation – cell-based, Sendai virus stimulus, luciferase, 10K MLSCN set, TLR/RLR signaling modifier project, primary screen (AID 602276); conditions: HEK293 RL24 IRF3 luciferase reporter, at 10 µM, stronger effect = higher value;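 note: firefly luciferase from ISG56 promoter only with Renilla not read in this screen; 0% = Sendai virus plus DMSO and 100% = medium plus DMSO without virus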
[8] = TLR3 IRF3 reporter activation blockers – cell-based, poly I:C stimulus, luciferase, 10K MLSCN set, primary screen (AID 602277;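 active = inhibition of the reporter signal at or above 50%; inactive = inhibition below 50%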); conditions: HEK293-TLR3 RL24 IRF3 luciferase reporter, at 10 µM, stronger effect = higher value

Sequence of Muscarinic acetylcholine receptor M4 (Homo sapiens) (P08173 whole entry, looked up): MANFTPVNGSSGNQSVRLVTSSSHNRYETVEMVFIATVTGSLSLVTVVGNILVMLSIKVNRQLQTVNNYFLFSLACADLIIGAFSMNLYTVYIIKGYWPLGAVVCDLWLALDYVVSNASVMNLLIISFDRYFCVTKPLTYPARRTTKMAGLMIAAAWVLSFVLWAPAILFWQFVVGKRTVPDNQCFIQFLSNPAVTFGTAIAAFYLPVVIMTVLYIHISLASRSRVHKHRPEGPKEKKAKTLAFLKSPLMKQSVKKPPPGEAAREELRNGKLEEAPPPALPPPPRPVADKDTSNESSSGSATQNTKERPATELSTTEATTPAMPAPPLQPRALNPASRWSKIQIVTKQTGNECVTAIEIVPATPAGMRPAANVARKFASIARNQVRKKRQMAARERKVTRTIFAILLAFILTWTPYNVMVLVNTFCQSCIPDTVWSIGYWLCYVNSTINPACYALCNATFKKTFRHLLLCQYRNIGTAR
Sequence of Voltage-gated potassium channel subunit beta-2 (Rattus norvegicus) (P62483 whole entry, looked up): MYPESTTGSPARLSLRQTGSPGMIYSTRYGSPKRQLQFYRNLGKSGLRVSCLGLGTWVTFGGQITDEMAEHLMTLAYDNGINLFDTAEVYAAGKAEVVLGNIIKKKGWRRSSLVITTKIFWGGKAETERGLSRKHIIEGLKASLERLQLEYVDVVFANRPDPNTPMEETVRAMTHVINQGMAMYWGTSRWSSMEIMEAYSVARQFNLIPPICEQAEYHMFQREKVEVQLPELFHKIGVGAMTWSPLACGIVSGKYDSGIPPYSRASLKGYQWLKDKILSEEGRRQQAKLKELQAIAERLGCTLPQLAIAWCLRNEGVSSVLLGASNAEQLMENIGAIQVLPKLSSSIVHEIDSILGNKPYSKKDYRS

Row | SMILES | cell count [1] | inhibition [1] | inhibition of aggregation [2] | nuclei count [2] | inhibition [3] | nuclei count [3] | fluorescence slope [4] | NADPH fluorescence slope [5] | fluorescence slope [6] | inhibition [7] | inhibition [8]
1 | COc1ccc(-n2cc(-c3ccccc3)c3c(N4CCN(CCO)CC4)ncnc32)cc1 | 568 | -26.5% (inactive) | 3.6% (inactive) | 102% | -29.3% (inactive) | 99.1% | -0.519 (inactive) | -6.1e-07 (inactive) | 0.003 (inactive) | 13.2% (inactive) | 25.2% (inactive)
2 | O=C(CSc1nc2ccccc2o1)N1CCN(c2ccc(Cl)cc2)CC1 | 301 | -0.5% (inactive) | -13.9% (inactive) | 117% | -47% (inactive) | 124% | -0.576 (inactive) | -3.9e-05 (inactive) | 0.00749 (inactive) | 16.8% (inactive) | 7.29% (inactive)
3 | CCN(CC)C(=O)Oc1ccccc1NC(C)=O | 366 | -3.9% (inactive) | 17.2% (inactive) | 85.8% | -63.5% (inactive) | 121% | -0.221 (inactive) | 2.5e-07 (inactive) | 0.00764 (inactive) | 20.6% (inactive) | 13.2% (inactive)
4 | O=C(Nc1ccc(S(=O)(=O)NC2CCCC2)cc1)c1cnccn1 | 288 | 1.5% (inactive) | 0.6% (inactive) | 97.1% | -54% (inactive) | 117% | -0.543 (inactive) | -1.1e-05 (inactive) | 0.00448 (inactive) | 10.3% (inactive) | 11.7% (inactive)
5 | CCc1nnc(NC(=O)C2CCN(c3nccc(C)n3)CC2)s1 | 533 | 0.5% (inactive) | 0.2% (inactive) | 103% | -13.3% (inactive) | 96.9% | -0.317 (inactive) | -3.6e-05 (inactive) | 0.00544 (inactive) | 11% (inactive) | 14.7% (inactive)
6 | O=C(c1cnsn1)N1CCN(c2ccccn2)CC1 | 277 | 9.3% (inactive) | 4% (inactive) | 82.9% | 1.4% (inactive) | 95.4% | -0.45 (inactive) | -2.9e-05 (inactive) | 0.00527 (inactive) | 4.49% (inactive) | -0.785% (inactive)
7 | Cn1c(=O)c(C(=S)NC(=O)C2CC2)c(N)n(Cc2ccccc2)c1=O | 381 | -8% (inactive) | 14.6% (inactive) | 111% | -77.3% (inactive) | 141% | -0.48 (inactive) | -3.3e-05 (inactive) | 0.00619 (inactive) | 10.8% (inactive) | 14.5% (inactive)
8 | Clc1ccc(SCCCCn2ccnc2)cc1 | 289 | -10.4% (inactive) | 0.8% (inactive) | 101% | -114% (inactive) | 115% | -0.306 (inactive) | -1.2e-05 (inactive) | 0.00775 (inactive) | -17.8% (inactive) | -10.6% (inactive)
9 | COc1ccc(-c2nn(-c3ccccc3)cc2/C=N/n2cnnc2)cc1OC | 737 | 0.7% (inactive) | -17.1% (inactive) | 100% | -74.5% (inactive) | 108% | -0.464 (inactive) | -6.1e-05 (inactive) | 0.00596 (inactive) | 1.15% (inactive) | 1.32% (inactive)
10 | O=C(Cn1cnc2c(oc3ccccc32)c1=O)N1CCN(c2ccccc2)CC1 | 648 | 10.8% (inactive) | 34.2% (inactive) | 95% | -78% (inactive) | 84.4% | -0.493 (inactive) | 1.3e-05 (inactive) | 0.00654 (inactive) | 10.1% (inactive) | 17.4% (inactive)
11 | Cn1nc(-c2ccc(C(=O)NCC3CCCO3)cc2)c2ccccc2c1=O (stereo not drawn) | 796 | -3.5% (inactive) | 37.8% (inactive) | 104% | -18.3% (inactive) | 116% | -0.574 (inactive) | -5.3e-05 (inactive) | 0.00681 (inactive) | 19.3% (inactive) | 31.4% (inactive)
12 | Cc1ccc(-c2ccc(=O)n(CCC(=O)NCc3ccccn3)n2)cc1 | 366 | -15.6% (inactive) | -2.2% (inactive) | 99.9% | -2.7% (inactive) | 108% | -0.534 (inactive) | -3e-05 (inactive) | 0.00635 (inactive) | 14.5% (inactive) | 21.8% (inactive)
13 | O=C(N1CCCCCC1)N1CCN(S(=O)(=O)N2CCCCC2)CC1 | 323 | -2.2% (inactive) | 9.2% (inactive) | 106% | -33.5% (inactive) | 126% | -0.579 (inactive) | -4.8e-05 (inactive) | 0.00553 (inactive) | 24% (inactive) | 12.9% (inactive)
14 | COc1ccc(-n2c(SCC(=O)Nc3ccc(C(=O)O)cc3)nnc2-c2cccs2)cc1 | 443 | 2.8% (inactive) | -7.1% (inactive) | 91.6% | -43.4% (inactive) | 150% | -0.451 (inactive) | -0.000238 (inactive) | 0.00524 (inactive) | 0.267% (inactive) | 6.83% (inactive)
15 | COC(=O)c1cc(Oc2ccc(C(=O)OC)cc2N)cc(C(=O)OC)c1 | 278 | -12.5% (inactive) | 1% (inactive) | 106% | -19% (inactive) | 108% | -0.467 (inactive) | -0.000384 (inactive) | 0.00407 (inactive) | -3.38% (inactive) | 8.08% (inactive)
16 | COc1ccccc1NC1=NC2(CCCC2)N=C(N)N1 | 313 | -9.5% (inactive) | -26.7% (inactive) | 115% | 18% (inactive) | 124% | -0.569 (inactive) | -6.5e-06 (inactive) | 0.00551 (inactive) | 7.65% (inactive) | 19.3% (inactive)
17 | O=C(CSc1nc2[nH]ncc2c(=O)n1-c1ccccc1Br)NCc1ccco1 | 517 | -24% (inactive) | -8.3% (inactive) | 83.4% | -15.2% (inactive) | 95% | -0.549 (inactive) | -3.1e-05 (inactive) | 0.00777 (inactive) | 22.2% (inactive) | 28.1% (inactive)
18 | COC(=O)c1ccc(NC(=O)CN2C(=O)CSC2=O)cc1 | 454 | 3.1% (inactive) | -17.9% (inactive) | 113% | -41% (inactive) | 109% | -0.404 (inactive) | -3e-05 (inactive) | 0.00594 (inactive) | 7.22% (inactive) | 10.7% (inactive)
19 | CCNC(=O)CC(=O)Nc1ccccc1C(=O)O | 725 | -14.7% (inactive) | 11.3% (inactive) | 90.3% | -35.3% (inactive) | 118% | -0.282 (inactive) | -2.6e-05 (inactive) | 0.00586 (inactive) | 17.2% (inactive) | 16.6% (inactive)
20 | CCC(Oc1ccc2ccccc2c1)C(=O)O (stereo not drawn) | 666 | -4% (inactive) | -46.2% (inactive) | 129% | -39.6% (inactive) | 137% | -0.489 (inactive) | 6e-05 (inactive) | 0.00595 (inactive) | -9.77% (inactive) | -32.2% (inactive)
21 | COc1cccc2cc(C(=O)N3CCc4ccccc43)c(=O)oc12 | 274 | 4.3% (inactive) | -4.2% (inactive) | 106% | 18.4% (inactive) | 99% | -0.466 (inactive) | -5.5e-06 (inactive) | 0.00512 (inactive) | 8.43% (inactive) | 21% (inactive)
22 | CCN(CC)C(=O)C1=C(C)NC(=O)NC1c1c(F)cccc1Cl (stereo not drawn) | 410 | -7.5% (inactive) | -3.7% (inactive) | 116% | -73.9% (inactive) | 122% | -0.521 (inactive) | -0.000194 (inactive) | 0.00392 (inactive) | 7.67% (inactive) | 10.6% (inactive)
23 | CCCOc1ccc(-c2nnn(CC(=O)Nc3cccc(C(=O)OC)c3)n2)cc1 | 380 | -2.1% (inactive) | -8.7% (inactive) | 109% | -27.4% (inactive) | 112% | -0.503 (inactive) | 0.000154 (inactive) | 0.00964 (inactive) | 11.3% (inactive) | -4.78% (inactive)
24 | CCCCn1c(SCc2cccnc2)nc2c1c(=O)n(C)c(=O)n2C | 502 | -7.2% (inactive) | 27.2% (inactive) | 90.8% | -15.9% (inactive) | 198% | -0.511 (inactive) | -3.3e-05 (inactive) | 0.00468 (inactive) | -4.82% (inactive) | 0.323% (inactive)
25 | COc1ccc(Cn2nnnc2C(c2ccncc2)N2CCOCC2)cc1 (stereo not drawn) | 543 | 0.5% (inactive) | -5.2% (inactive) | 90.8% | -90.6% (inactive) | 119% | -0.608 (inactive) | -1.7e-05 (inactive) | 0.00759 (inactive) | 7.51% (inactive) | 9.52% (inactive)
26 | C=CCSc1nc2c(c(=O)[nH]c(=O)n2C)n1C(C)C | 309 | -11.3% (inactive) | -2.8% (inactive) | 110% | 33% (inactive) | 97.6% | -0.579 (inactive) | 8.7e-06 (inactive) | 0.00565 (inactive) | 2.75% (inactive) | 14.4% (inactive)
27 | CCCCC(c1nnnn1C1CCCC1)N1CCN(C2CCCCC2)CC1 (stereo not drawn) | 625 | -40.8% (inactive) | -12% (inactive) | 100% | -57.4% (inactive) | 111% | -0.314 (inactive) | -3.5e-05 (inactive) | 0.00481 (inactive) | 10% (inactive) | 39.4% (inactive)
28 | COc1cccc(Nc2c(F)c(F)c(F)c(F)c2C(=O)O)c1 | 246 | -4% (inactive) | 9.3% (inactive) | 77.5% | -11.9% (inactive) | 96.6% | -0.587 (inactive) | -3.3e-05 (inactive) | 0.00658 (inactive) | 10.2% (inactive) | 11.4% (inactive)
